Measurements reported in ChEMBL document CHEMBL5543129, “Peptide Inhibitor Targeting the Extraterminal Domain in BRD4 Potently Suppresses Breast Cancer Both In Vitro and In Vivo” (J Med Chem, 2024).
Square brackets hold non-standard residues; d marks the D form. Peptide text beside a SMILES is read from it. Hyp = O=C(O)[C@@H]1C[C@@H](O)CN1; Ahx = NCCCCCC(=O)O

What was measured:
[1] = target: T1, von Hippel-Lindau disease tumor suppressor/Bifunctional arginine demethylase and lysyl-hydroxylase JMJD6 (Homo sapiens) (UniProt P40337+Q6NYC1); assay: Protac activity at VHL/JMJD6 in human MCF7 cells assessed as degradation by measuring fold change in remaining JMJD6 level at 2.5 uM incubated for 24 hrs by immunoblotting analysis (reference value: […]); type: cell-based
[2] = target: T1, von Hippel-Lindau disease tumor suppressor/Bifunctional arginine demethylase and lysyl-hydroxylase JMJD6 (Homo sapiens); assay: Protac activity at VHL/JMJD6 in human MCF7 cells assessed as degradation by measuring fold change in remaining JMJD6 level at 10 uM incubated for 6 hrs by immunoblotting analysis (reference value: […]); type: cell-based
[3] = target: T2, von Hippel-Lindau disease tumor suppressor/Bromodomain-containing protein 4 (Homo sapiens) (UniProt O60885+P40337); assay: PROTAC activity at VHL/BDR4 ET domain in human MCF7 cells assessed as degradation by measuring fold change in remaining BRD4 level at 10 uM incubated for 24 hrs in presence of TAT by immunoblotting analysis relative to TAT/TAT-PROTAC; type: cell-based
How it was run: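 MCF7 cells are treated with PROTAC peptide (dose series, or 10 μM over a time course, or 10 μM with or without MG132 10 μM) for up to 24 h. Comparators are TAT, TAT-PiET, or TAT-PROTAC at 10 μM. BRD4 is measured by immunoblot, normalised to β-actin; three repeats.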

[4] = target: T1, von Hippel-Lindau disease tumor suppressor/Bifunctional arginine demethylase and lysyl-hydroxylase JMJD6 (Homo sapiens); assay: Protac activity at VHL/JMJD6 in human MCF7 cells assessed as degradation by measuring fold change in remaining JMJD6 level at 10 uM incubated for 24 hrs by immunoblotting analysis (reference value: […]); type: cell-based
[5] = target: T2, von Hippel-Lindau disease tumor suppressor/Bromodomain-containing protein 4 (Homo sapiens); assay: PROTAC activity at VHL/His-tagged BDR4 ET domain (1047 to 1362 residues) (unknown origin) transfected in MCF7 cells assessed as degradation by measuring fold change in remaining BRD4 level at 10 uM incubated for 12 hrs by immunoblotting analysis (reference value: […]); type: cell-based
[6] = target: T1, von Hippel-Lindau disease tumor suppressor/Bifunctional arginine demethylase and lysyl-hydroxylase JMJD6 (Homo sapiens); assay: PROTAC activity at VHL/JMJD6 in human MCF7 cells assessed as degradation by measuring fold change in remaining JMJD6 level at 10 uM incubated for 24 hrs in presence of TAT by immunoblotting analysis relative to TAT/TAT-PROTAC; type: cell-based
How it was run: (§1)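 MCF7 cells were left untreated or given TAT, TAT-PROTAC, TAT-PiET or the PROTAC peptide (each 10 μM) for 24 h. Lysates were immunoblotted with β-actin for loading. Three repeats, quantified in the Supporting Table.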

[7] = target: T2, von Hippel-Lindau disease tumor suppressor/Bromodomain-containing protein 4 (Homo sapiens); assay: PROTAC activity at VHL/His-tagged BDR4 […] (unknown origin) transfected in MCF7 cells assessed as degradation by measuring fold change in remaining BRD4 level at 5 uM incubated for 24 hrs by immunoblotting analysis (reference value: […]); type: cell-based
[8] = target: T1, von Hippel-Lindau disease tumor suppressor/Bifunctional arginine demethylase and lysyl-hydroxylase JMJD6 (Homo sapiens); assay: PROTAC activity at VHL/JMJD6 in human MCF7 cells assessed as degradation by measuring fold change in remaining JMJD6 level at 10 uM incubated for 24 hrs in presence of TAT-PiET by immunoblotting analysis relative to TAT/TAT-PROTAC; type: cell-based; how it was run: as §1
[9] = target: T2, von Hippel-Lindau disease tumor suppressor/Bromodomain-containing protein 4 (Homo sapiens); assay: PROTAC activity at VHL/His-tagged BDR4 […] (unknown origin) transfected in MCF7 cells assessed as degradation by measuring fold change in remaining BRD4 level at 10 uM incubated for 12 hrs by immunoblotting analysis (reference value: […]); type: cell-based
[10] = target: T2, von Hippel-Lindau disease tumor suppressor/Bromodomain-containing protein 4 (Homo sapiens); assay: PROTAC activity at VHL/His-tagged BDR4 […] (unknown origin) transfected in MCF7 cells assessed as degradation by measuring fold change in remaining BRD4 level at 20 uM incubated for 24 hrs by immunoblotting analysis (reference value: […]); type: cell-based
[11] = target: T2, von Hippel-Lindau disease tumor suppressor/Bromodomain-containing protein 4 (Homo sapiens); assay: PROTAC activity at VHL/BDR4 ET domain in human MCF7 cells assessed as degradation by measuring fold change in remaining BRD4 level at 10 uM incubated for 12 hrs by immunoblotting analysis (reference value: […]); type: cell-based
[12] = target: T2, von Hippel-Lindau disease tumor suppressor/Bromodomain-containing protein 4 (Homo sapiens); assay: PROTAC activity at VHL/His-tagged BDR4 ET domain (1 to 470 residues) (unknown origin) transfected in MCF7 cells assessed as degradation by measuring fold change in remaining BRD4 level at 10 uM incubated for 12 hrs by immunoblotting analysis (reference value: […]); type: cell-based
[13] = target: T1, von Hippel-Lindau disease tumor suppressor/Bifunctional arginine demethylase and lysyl-hydroxylase JMJD6 (Homo sapiens); assay: Protac activity at VHL/JMJD6 in human MCF7 cells assessed as degradation by measuring fold change in remaining JMJD6 level at 5 uM incubated for 24 hrs by immunoblotting analysis (reference value: […]); type: cell-based
[14] = target: T2, von Hippel-Lindau disease tumor suppressor/Bromodomain-containing protein 4 (Homo sapiens); assay: PROTAC activity at VHL/His-tagged BDR4 ET domain (471 to 730 residues) (unknown origin) transfected in MCF7 cells assessed as degradation by measuring fold change in remaining BRD4 level at 10 uM incubated for 12 hrs by immunoblotting analysis (reference value: […]); type: cell-based
[15] = target: T2, von Hippel-Lindau disease tumor suppressor/Bromodomain-containing protein 4 (Homo sapiens); assay: PROTAC activity at VHL/His-tagged BDR4 ET domain (601 to 683 residues) (unknown origin) transfected in MCF7 cells assessed as degradation by measuring fold change in remaining BRD4 level at 10 uM incubated for 12 hrs by immunoblotting analysis (reference value: […]); type: cell-based
[16] = target: T2, von Hippel-Lindau disease tumor suppressor/Bromodomain-containing protein 4 (Homo sapiens); assay: PROTAC activity at VHL/BDR4 ET domain in human MCF7 cells assessed as degradation by measuring fold change in remaining BRD4 level at 2.5 uM incubated for 24 hrs by immunoblotting analysis (reference value: […]); type: cell-based
[17] = target: T2, von Hippel-Lindau disease tumor suppressor/Bromodomain-containing protein 4 (Homo sapiens); assay: PROTAC activity at VHL/His-tagged BDR4 ET domain (1047 to 1362 residues) (unknown origin) transfected in MCF7 cells assessed as degradation by measuring fold change in remaining BRD4 level at 20 uM incubated for 24 hrs by immunoblotting analysis (reference value: […]); type: cell-based
[18] = target: T2, von Hippel-Lindau disease tumor suppressor/Bromodomain-containing protein 4 (Homo sapiens); assay: PROTAC activity at VHL/His-tagged BDR4 ET domain (471 to 730 residues) (unknown origin) transfected in MCF7 cells assessed as degradation by measuring fold change in remaining BRD4 level at 10 uM incubated for 24 hrs by immunoblotting analysis (reference value: […]); type: cell-based
MCF7 [19] = assay: Inhibition of His-tagged BRD4 ET domain to Flag-tagged JMJD6 (unknown origin) protein-protein interaction in human MCF7 cells assessed as fold decrease in Flag-tagged JMJD6 level at 10 uM incubated for 12 hrs by immunoblotting assay (reference value: […]); type: cell-based
MCF7 [20] = assay: Inhibition of His-tagged BRD4 ET domain to Flag-tagged JMJD6 (unknown origin) protein-protein interaction in human MCF7 cells assessed as fold decrease in His-tagged BRD4 ET level at 10 uM incubated for 12 hrs by immunoblotting assay (reference value: […]); type: cell-based
T47D = assay: Cytotoxicity against human T47D cells incubated for 1 week by CellTiter 96 Aqueous One Solution based assay; type: functional, cell-based; conditions: 168 h
How it was run: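 Cells grown in RPMI-1640 (T47D, BT549) or DMEM (MDA-MB-231) with 10% FBS, 37 °C, 5% CO2. Seeded 2 × 10^3/well, exposed to a gradient concentration of peptide for 1 week. MTS-type reagent added 20 μL per 100 μL medium, 1 h at 37 °C, absorbance read at 490 nm. EC50 derived from the concentration–response curve.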

T2 sequence (P40337 whole entry, looked up, other chains not shown, the tested form may be a part): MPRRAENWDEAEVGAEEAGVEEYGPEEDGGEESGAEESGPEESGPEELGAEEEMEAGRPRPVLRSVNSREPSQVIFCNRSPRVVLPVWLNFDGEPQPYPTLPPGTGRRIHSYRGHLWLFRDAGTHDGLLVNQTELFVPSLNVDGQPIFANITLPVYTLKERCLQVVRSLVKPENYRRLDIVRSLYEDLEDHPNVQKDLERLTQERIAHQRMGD

CC[C@H](C)[C@H](NC(=O)[C@H](Cc1ccc(O)cc1)NC(=O)[C@@H]1C[C@@H](O)CN1C(=O)[C@H](C)NC(=O)[C@@H](NC(=O)CCCCCNC(=O)[C@H](CCC(=O)O)NC(=O)CNC(=O)[C@H](CS)NC(=O)[C@H](CCCCN)NC(=O)[C@H](Cc1ccccc1)NC(=O)[C@H](CCCCN)NC(=O)[C@H](CCC(N)=O)NC(=O)[C@H](CC(N)=O)NC(=O)[C@H](CCCNC(=N)N)NC(=O)[C@H](CCCNC(=N)N)NC(=O)[C@H](CCCNC(=N)N)NC(=O)[C@H](CCCNC(=N)N)NC(=O)[C@H](CCC(N)=O)NC(=O)[C@H](CCCNC(=N)N)NC(=O)[C@H](CCCNC(=N)N)NC(=O)[C@H](CCCCN)NC(=O)[C@H](CCCCN)NC(=O)[C@H](CCCNC(=N)N)NC(=O)CNC(=O)[C@@H](N)Cc1ccc(O)cc1)[C@@H](C)CC)C(=O)O (H-YGRKKRRQRRRRNQKFKCGE[Ahx]IA[Hyp]YI-OH)
fold change (FC) [1]: 0.91
fold change (FC) [2]: 0.89
fold change (FC) [3]: 0.63
fold change (FC) [4]: 0.59
fold change (FC) [5]: 1.11
fold change (FC) [6]: 0.61
fold change (FC) [7]: 1.01
fold change (FC) [8]: 0.84
fold change (FC) [9]: 0.99
fold change (FC) [10]: 1.4
fold change (FC) [11]: 0.55
fold change (FC) [12]: 1.11
fold change (FC) [13]: 0.77
fold change (FC) [14]: 0.9
fold change (FC) [15]: 0.78
fold change (FC) [16]: 0.92
fold change (FC) [17]: 1.05
fold change (FC) [18]: 0.68

H-YGRKKRRQRRRRNQKFKCGE-OH
fold change (FC) (MCF7 [19]): 0.93
fold change (FC) (MCF7 [20]): 0.49
EC50 (T47D): 13.3 µM
